Measurements reported in ChEMBL document CHEMBL1141844, “Geranins A and B, new antiprotozoal A-type proanthocyanidins from Geranium niveum” (J Nat Prod, 1999).
Converted amounts (≈) assume the structure as drawn. The source made the active and inactive calls. The rule behind the calls is not given here.

Tests used:
Giardia intestinalis = assay: Antiprotozoal activity against axenically grown trophozoites of Giardia lamblia IMSS:0989:1 after 48 hrs by MTT method; format: functional, organism-based; details: Giardia duodenalis
How it was run: (§1)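 Log-phase trophozoites from axenic culture: E. histolytica in TYI-S-33 with 10% bovine serum (inoculum 6 × 10³/mL), G. lamblia in modified TYI-S-33 with 10% calf serum (inoculum 5 × 10⁴/mL). Test material in DMSO/medium at 2.5–200 µg/mL, 48 h, 37 °C. Counted by haemocytometer, then MTT (0.075% final) plus PMS, 45 min, A570. Inhibition converted to probits and regressed on log concentration to give IC50. Duplicates, repeated at least three times.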

Entamoeba histolytica = assay: Antiprotozoal activity against axenically grown trophozoites of Entamoeba histolytica HM1-IMSS after 48 hrs by MTT method; format: functional, organism-based; how it was run: as §1
MCF7 = assay: Cytotoxicity against human MCF7 cells after 7 days by MTT method; format: functional, cell-based
How it was run: (§2)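 Run at the Purdue Cell Culture Laboratory as a seven-day MTT assay on human solid tumour lines, with adriamycin as the positive control.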

HT-29 = assay: Cytotoxicity against human HT-29 cells after 7 days by MTT method; format: functional, cell-based; how it was run: as §2
A549 = assay: Cytotoxicity against human A549 cells after 7 days by MTT method; format: functional, cell-based; how it was run: as §2

Row | SMILES | IC50 (Giardia intestinalis) [µg/mL] | IC50 (Entamoeba histolytica) [µg/mL] | Activity (MCF7) | Activity (HT-29) | Activity (A549)
1 | CC1(C)CC[C@]2(C(=O)O)CC[C@]3(C)C(=CC[C@@H]4[C@@]5(C)CC[C@H](C(=O)/C=C/c6ccc(O)c(O)c6)C(C)(C)[C@@H]5CC[C@]43C)[C@@H]2C1 | 31.2 (≈ 51.8 µM) | 22.6 (≈ 37.5 µM) | inactive | inactive | inactive
2 | COC(=O)c1cc(O)c(O)c(O)c1 [GALLIC ACID METHYL ESTER] | 49.2 (≈ 267 µM) | 144 (≈ 780 µM) | inactive | inactive | inactive
3 | Oc1ccc([C@H]2Oc3c(c(O)cc4c3[C@H]3c5c(O)cc(O)cc5O[C@@](c5ccc(O)cc5)(O4)[C@@H]3O)C[C@@H]2O)cc1 [GERANIN A] | 2.4 (≈ 4.41 µM) | 185 (≈ 339 µM) | inactive | inactive | inactive
4 | Oc1ccc([C@H]2Oc3c(c(O)cc4c3[C@H]3c5c(O)cc(O)cc5O[C@@](c5ccc(O)c(O)c5)(O4)[C@@H]3O)C[C@@H]2O)cc1 [GERANIN B] | 6 (≈ 10.7 µM) | 13.6 (≈ 24.3 µM) | inactive | inactive | inactive
5 | O=c1c(O[C@@H]2O[C@H](CO)[C@H](O)[C@H](O)[C@H]2O)c(-c2ccc(O)c(O)c2)oc2cc(O)cc(O)c12 [HYPEROSIDE] | 85.1 (≈ 183 µM) | 109 (≈ 235 µM) | inactive | inactive | inactive
6 | Cc1ncc([N+](=O)[O-])n1CCO [METRONIDAZOLE] |  | 0.04 (≈ 0.234 µM) | inactive | inactive | inactive
